pIC50: −log10 of the molar value. Active and inactive are the calls of the source. The calls are words filed in the database; no cut-off is given here.
Assays:
Modoc virus = test: Antiviral activity against Modoc virus-infected HeLa-H1 cells; assay type: functional, organism-based
Human alphaherpesvirus 2 [1] = test: Antiviral activity against HSV2-infected Vero cells; assay type: functional, organism-based
San Angelo virus = test: Antiviral activity against San Angelo virus-infected Vero cells; assay type: functional, organism-based
Vaccinia virus = test: Antiviral activity against Vaccinia virus-infected Vero cells; assay type: functional, organism-based, Orthopoxvirus vaccinia
Murine hepatitis virus = test: Antiviral activity against mouse hepatitis virus-infected NCTC clone-1469 cells; assay type: functional, organism-based
In short: (§1)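 Cells were seeded at about 50 000/well and infected 24 h later at MOI 0.1 or less, with drug added alongside. Once infectivity was evident, cells were washed and stained with methylene blue/carbol fuchsin in methanol for 10 min at room temperature.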

Enterovirus = test: Antiviral activity against Rhinovirus-infected HeLa-H1 cells; assay type: functional, organism-based
Simian virus 40 = test: Antiviral activity against SV40-infected Vero cells; assay type: functional, organism-based; conditions: Betapolyomavirus macacae; in short: as §1
[2] = Inhibition of IgE production in antigen-sensitized BALB/c mouse spleen cells; assay type: functional, tissue-based
[3] = tested on: California encephalitis virus; test: Antiviral activity against California encephalitis virus-infected Vero cells; assay type: functional, cell-based
[4] = tested on: Vesicular stomatitis virus; test: Antiviral activity against VSV-infected Vero cells; assay type: functional, organism-based
Human alphaherpesvirus 2 [5] = test: Antiviral activity against HSV2 MS-infected IAF/HA-HO guinea pig assessed as suppression of vesicle formation at 2% applied topically four times a day for 3 days; assay type: functional, organism-based
In short: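 Six hairless guinea pigs were each inoculated at three back sites with HSV-2 MS strain. Sites received drug at 2% in vehicle, vehicle alone, or nothing, rotated between sites so each animal was its own control. Vehicle was 38% Gelucire 44/14, 38% PEG 400, 10% Tween 80 and 10% N-methylpyrrolidinone. Dosing was topical, four times daily at about 2.5 h intervals. Vesicle formation was assessed on day 4 after inoculation.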

[6] = Selectivity ratio, IC50 HSV2-infected Vero cells to IC50 for inhibition of IgE production in antigen-sensitized BALB/c mouse spleen cells; assay type: functional
[7] = Selectivity ratio, IC50 for vaccinia virus-infected Vero cells to IC50 for inhibition of IgE production in antigen-sensitized BALB/c mouse spleen cells; assay type: functional
[8] = California encephalitis virus, Vero

Compound	pIC50 (Modoc virus)	pIC50 (Human alphaherpesvirus 2 [1]; Human alphaherpesvirus 2, Vero)	pIC50 (San Angelo virus; San Angelo virus, Vero)	pIC50 (Vaccinia virus; Orthopoxvirus vaccinia, Vero)	pIC50 (Murine hepatitis virus; Murine coronavirus)	pIC50 (Enterovirus; Enterovirus, HeLa H1)	pIC50 (Simian virus 40)	pIC50 ([2]; Mus musculus, BALB/c, Spleen)	pIC50 [3, 8]	pIC50 [4]	Activity (Human alphaherpesvirus 2 [5])	pIC50 (Human alphaherpesvirus 2 [1]; vero)	pIC50 (San Angelo virus; vero)	pIC50 (Vaccinia virus; vero)	pIC50 (Murine hepatitis virus)	Ratio IC50 [6]	pIC50 (Enterovirus; hela-h1)	pIC50 [2]	pIC50 ([3]; vero)	Ratio IC50 [7]
O=C(NC12CC3CC(CC(C3)C1)C2)c1ccc2[nH]c(-c3ccc(NC(=O)C45CC6CC(CC(C6)C4)C5)cc3)nc2c1	7.22	7.40	7.70	6.22	7.70	7.70	< 5.70	8.30	7.22	< 5.70	–	–	–	–	–	–	–	–	–	–
O=C(Nc1ccccn1)c1cc2nc(-c3ccc(NC(=O)C45CC6CC(CC(C6)C4)C5)cc3)[nH]c2cn1	6.22	6.22	7.40	5.82	7.30	6.70	< 5.70	6.92	7.40	< 5.70	–	–	–	–	–	–	–	–	–	–
CC(=O)OC1CCC(C(=O)Nc2ccc(-c3nc4cc(NC(=O)C5CCC(OC(C)=O)CC5)ccc4[nH]3)cc2)CC1 (centres undefined)	< 6.22	< 5.70	< 5.70	< 5.70	< 6.22	< 5.70	5.82	6.00	< 5.70	6.00	–	–	–	–	–	–	–	–	–	–
O=C(Nc1ccc(-c2nc3cc(NC(=O)C45CC6CC(CC(C6)C4)C5)ncc3[nH]2)cc1)C12CC3CC(CC(C3)C1)C2	7.70	8.30	8.22	8.00	8.10	8.00	< 5.70	9.00	8.22	< 5.70	Active	–	–	–	–	–	–	–	–	–
O=C(Nc1ccccn1)c1ccc2[nH]c(-c3ccc(NC(=O)C45CC6CC(CC(C6)C4)C5)cc3F)nc2c1	7.22	6.82	6.70	6.22	7.22	6.40	< 5.70	8.00	6.70	< 5.70	–	–	–	–	–	–	–	–	–	–
O=C(Nc1ccc(-c2nc3cc(NC(=O)C45CC6CC(C4)C(O)C(C6)C5)ncc3[nH]2)cc1)C12CC3CC(CC(C3)C1)C2 (centres undefined)	7.70	7.05	7.22	6.40	6.70	7.70	6.00	9.82	7.22	< 5.70	–	–	–	–	–	–	–	–	–	–
O=C(NC12CC3CC(C1)C(=O)C(C3)C2)c1cc2nc(-c3ccc(NC(=O)C45CC6CC(CC(O)(C6)C4)C5)cc3)[nH]c2cn1	< 6.22	< 5.70	6.70	< 5.70	< 6.22	7.00	< 5.70	6.85	6.70	< 5.70	–	–	–	–	–	–	–	–	–	–
O=C(Nc1ccc(-c2nc3cc(C(=O)NC45CC6CC(CC(C6)C4)C5)ncc3[nH]2)cc1)c1ccc(Cl)cc1	7.70	7.70	7.70	7.40	7.22	6.40	< 5.70	8.52	7.22	< 5.70	–	–	–	–	–	–	–	–	–	–
O=C(Nc1ccccn1)c1ccc2[nH]c(-c3ccc(NC(=O)C45CC6CC(CC(C6)C4)C5)cc3)nc2c1 (stereo in doubt; 1d)	–	–	–	–	–	–	–	–	–	–	–	6.52	6.70	6.52	7.52	25	6.70	7.92	6.70	25
O=C(Nc1ccc(-c2nc3cc(NC(=O)C45CC6CC(CC(C6)C4)C5)ccc3[nH]2)cc1)C12CC3CC(CC(C3)C1)C2	7.70	7.70	7.22	6.40	7.92	7.22	5.92	9.00	7.52	< 5.70	–	–	–	–	–	–	–	–	–	–
CC(=O)OC1C2CC3CC1CC(C(=O)Nc1ccc(-c4nc5cc(C(=O)Nc6ccccn6)ccc5[nH]4)cc1)(C3)C2 (centres undefined)	6.70	6.00	7.22	5.82	< 6.22	6.70	< 5.70	8.00	6.89	< 5.70	–	–	–	–	–	>100	–	–	–	>100
O=C(Nc1ccc(-c2nc3cc(NC(=O)C4CCCCC4)ccc3[nH]2)cc1)C1CCCCC1	7.30	6.77	6.70	6.70	7.70	6.80	6.00	8.30	6.70	6.00	–	–	–	–	–	–	–	–	–	–
O=C(Nc1ccc(-c2nc3cc(C(=O)NC45CC6CC(CC(C6)C4)C5)ccc3[nH]2)cc1)c1ccc(Cl)c(Cl)c1	8.22	7.70	8.22	7.70	8.10	7.70	< 5.70	9.00	7.70	< 5.70	–	–	–	–	–	–	–	–	–	–
O=C1C2CC3CC1CC(C(=O)Nc1ccc(-c4nc5cc(NC(=O)C67CC8CC(CC(C8)C6)C7)ncc5[nH]4)cc1)(C3)C2	< 6.22	6.60	6.70	6.40	6.70	< 5.70	< 5.70	8.40	6.70	< 5.70	–	–	–	–	–	–	–	–	–	–
O=C(NC12CC3CC(CC(C3)C1)C2)c1cc2nc(-c3ccc(NC(=O)C45CC6CC(CC(C6)C4)C5)cc3)[nH]c2cn1	7.00	7.52	7.22	6.85	7.70	7.40	< 5.70	8.00	7.22	< 5.70	–	–	–	–	–	–	–	–	–	–
O=C(Nc1ccccn1)c1ccc2[nH]c(-c3ccc(NC(=O)[C@]45CC6CC(C4)[C@@H](O)C(C6)C5)cc3)nc2c1	6.40	5.82	6.87	5.74	7.00	6.70	< 5.70	8.00	7.22	< 5.70	–	–	–	–	–	150	–	–	–	150
O=C(Nc1ccc(-c2nc3cc(NC(=O)C45CC6CC(CC(C6)C4)C5)ncc3[nH]2)cc1)C12CC3CC(C1)C(O)C(C3)C2 (centres undefined)	7.70	7.22	7.22	6.92	7.70	8.00	< 5.70	9.00	6.70	6.00	–	–	–	–	–	–	–	–	–	–
O=C(Nc1ccc(-c2nc3cc(NC(=O)C4CCCCC4)ncc3[nH]2)cc1)C1CCCCC1	8.22	7.70	7.70	7.22	7.82	7.22	< 5.70	8.82	7.22	< 5.70	–	–	–	–	–	–	–	–	–	–
O=C(Nc1ccc(-c2nc3cc(C(=O)NC45CC6CC(C4)C(=O)C(C6)C5)ncc3[nH]2)cc1)c1ccc(Cl)cc1	< 6.22	7.40	6.87	7.40	7.00	7.70	< 5.70	9.82	6.70	6.00	–	–	–	–	–	–	–	–	–	–
O=C(Nc1ccccn1)c1ccc2[nH]c(-c3ccc(NC(=O)C45CC6CC(CC(C6)C4)C5)cc3)nc2c1 (stereo in doubt; 1h)	7.22	–	–	–	7.70	–	< 5.70	–	–	< 5.70	–	7.52	7.70	7.40	–	–	7.70	8.40	7.22	–
O=C(Nc1ccc(-c2nc3cc(NC(=O)C4CCCCC4)ccc3[nH]2)cc1)c1ccc(Cl)c(Cl)c1	7.70	7.22	7.22	6.22	7.70	6.70	< 5.70	8.52	6.70	< 5.70	–	–	–	–	–	–	–	–	–	–
O=C(Nc1cc2nc(-c3ccc(NC(=O)C45CC6CC(CC(C6)C4)C5)cc3)[nH]c2cn1)c1ccccn1	7.22	7.12	7.22	6.30	7.22	7.22	< 5.70	8.00	7.22	6.00	–	–	–	–	–	–	–	–	–	–
O=C1C2CC3CC1CC(C(=O)Nc1ccc(-c4nc5cc(NC(=O)C67CC8CC(C6)C(=O)C(C8)C7)ncc5[nH]4)cc1)(C3)C2	< 6.22	< 5.70	6.70	< 5.70	< 6.22	< 5.70	6.00	7.35	6.70	< 5.70	–	–	–	–	–	–	–	–	–	–

Reference: ChEMBL document CHEMBL1138288, “2-phenylimidazopyridines, a new series of Golgi compounds with potent antiviral activity” (J Med Chem, 2007)
